ChEMBL document CHEMBL4373675, “Derivatisation of parthenolide to address chemoresistant chronic lymphocytic leukaemia” (Medchemcomm, 2019)
The source made the active and inactive calls. The calls are words filed in the database; no cut-off is given here.

Assays:
[1] = AUC in mouse at 10 mg/kg, po; type: ADME, organism-based; settings: in vivo
[2] = test system: MEC1; experiment: Antiproliferative activity against human MEC1 cells assessed as cell death in presence of ROS scavenger N-acetyl-L-cysteine by alamar blue assay; type: functional, cell-based
In short: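 MEC1 CLL cells (ATCC; carry mutated p53) were pretreated with N-acetylcysteine and then exposed to compound across a concentration series. Viability was read by alamarBlue, and EC50 was taken from concentration-activity plots.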

[3] = AUC (0 to infinity) in mouse at 1 mg/kg, iv; type: ADME, organism-based; set-up: dose 1 mg/kg, route intravenous, time infinity; settings: in vivo
[4] = Intrinsic clearance in mouse hepatocytes assessed as per million cells; type: ADME, cell-based, Hepatocyte; settings: read-out: CLH
In short: (§1)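 Metabolic stability was measured in mouse hepatocytes. Intrinsic clearance is given in µL min⁻¹ per million cells, alongside half-life in min.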

[5] = Volume of distribution at steady state in mouse at 1 mg/kg, iv; type: ADME, organism-based; settings: in vivo, read-out: Vdss
[6] = Permeability across basolateral to apical side in human Caco2 cells; type: ADME, cell-based; settings: Caco-2
In short: (§2)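 Permeability was measured in a Caco-2 monolayer at pH 7.4 in both the apical-to-basolateral and basolateral-to-apical directions. Results are given as mean apparent permeability (Papp, 10⁻⁶ cm s⁻¹), and efflux ratio was derived from the two directions.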

[7] = Oral bioavailability in mouse at 10 mg/kg; type: ADME, organism-based; settings: in vivo
[8] = Tmax in mouse at 10 mg/kg, po; type: ADME, organism-based; settings: in vivo
[9] = Permeability across apical to basolateral side in human Caco2 cells; type: ADME, cell-based; settings: Caco-2; in short: as §2
[10] = Half life in mouse hepatocytes; type: ADME, cell-based, Hepatocyte; in short: as §1
[11] = Half life in aqueous solution at pH 7.4; type: physicochemical

**Q.** Which AUC(0-inf) [1] does the source give for `C/C1=C\CC[C@@]2(C)O[C@@H]2[C@H]2OC(=O)[C@@H](CN3CCC(c4cc(O)nc(C)n4)CC3)[C@@H]2CC1` here?
**A.** 1700 ng·h/mL

**Q.** And the Activity [2]?
**A.** inactive

**Q.** And the AUC(0-inf) [3]?
**A.** 289 ng·h/mL

**Q.** And the hepatocyte CLint [4]?
**A.** 22 µL/min/1e6 cells

**Q.** Which hepatocyte CLint [4] does the source give for `C/C1=C\CC[C@@]2(C)O[C@@H]2[C@H]2OC(=O)[C@@H](CN[C@@H](Cc3ccccc3)C(=O)O)[C@@H]2CC1` here?
**A.** 16 µL/min/1e6 cells

**Q.** Which AUC(0-inf) [1] does the source give for `C/C1=C/CC[C@@]2(C)O[C@@H]2[C@H]2OC(=O)[C@@H](CN3CCCC3)[C@@H]2CC1` here?
**A.** 711 ng·h/mL

**Q.** What about the Vd [5] of the same compound?
**A.** 11.6 L/kg

**Q.** What about the Papp B→A [6] of the same compound?
**A.** 16.2 ×10⁻⁶ cm/s

**Q.** What about the bioavailability [7] of the same compound?
**A.** 95.8%

**Q.** What about the Tmax [8] of the same compound?
**A.** 30 min

**Q.** And the Papp A→B [9]?
**A.** 15.9 ×10⁻⁶ cm/s

**Q.** What about the AUC(0-inf) [3] of the same compound?
**A.** 80.5 ng·h/mL

**Q.** And the half-life [10]?
**A.** 65 min

**Q.** What about the half-life [11] of the same compound?
**A.** > 120 min

**Q.** What about the hepatocyte CLint [4] of the same compound?
**A.** 22 µL/min/1e6 cells
